Data taken from ChEMBL document CHEMBL5335796, “Novel Psilocin Prodrugs with Altered Pharmacological Properties as Candidate Therapies for Treatment-Resistant Anxiety Disorders” (J Med Chem, 2024).
Calls of active or inactive are those of the source. The calls are words filed in the database; no cut-off is given here.

Key:
[1] = Metabolic stability in human liver microsomes assessed as half life at 2.5 uM measured upto 120 mins in presence of NADPH by LC-MS analysis; format: ADME, Microsome; conditions: microsomes, 2 h, 2.5 µM
Outline: (§1)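 2.5 μM compound at 37 °C in 50 mM potassium phosphate pH 7.4 with 3 mM MgCl2, 1 mM EDTA and an NADPH regenerating system. […] Sampled at 0–120 min in 20-min steps, acetonitrile quench, LC-MS of parent. T1/2 from one-phase exponential decay fit.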

[2] = Metabolic stability in human intestine microsomes assessed as half life at 2.5 uM measured upto 120 mins in presence of NADPH by LC-MS analysis; format: ADME, Microsome; conditions: 2 h; outline: as §1
[3] = Drug metabolism in human liver S9 fraction assessed as psilocin formation at 2.5 uM after 120 mins by LC-MS analysis; format: ADME, subcellular; conditions: s9, 2 h
Outline: (§2)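 2.5 μM compound in 50 mM potassium phosphate pH 7.4 with 3 mM MgCl2, 1 mM EDTA and an NADPH regenerating system. Incubated at 37 °C with human liver or intestinal S9 or microsomes (400 μg/mL protein) or 10% human AB serum. Acetonitrile quench, then LC-MS; psilocin concentration read at 120 min.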

[4] = Drug metabolism in human liver microsomes assessed as psilocin formation at 2.5 uM after 120 mins by LC-MS analysis; format: ADME, Microsome; conditions: 2 h; outline: as §2
[5] = Drug metabolism in human intestine microsomes assessed as psilocin formation at 2.5 uM after 120 mins by LC-MS analysis; format: ADME, Microsome; conditions: 2 h; outline: as §2
[6] = Metabolic stability in human serum assessed as half life at 2.5 uM measured upto 120 mins in presence of NADPH by LC-MS analysis; format: ADME, cell-free; conditions: 2 h; outline: as §1
[7] = Drug metabolism in human intestine S9 fraction assessed as psilocin formation at 2.5 uM after 120 mins by LC-MS analysis; format: ADME, subcellular; conditions: s9, 2 h; outline: as §2
[8] = Metabolic stability in human intestine S9 fraction assessed as half life at 2.5 uM measured upto 120 mins in presence of NADPH by LC-MS analysis; format: ADME, subcellular; conditions: s9, 2 h; outline: as §1
[9] = Metabolic stability in human liver S9 fraction assessed as half life at 2.5 uM measured upto 120 mins in presence of NADPH by LC-MS analysis; format: ADME, subcellular; conditions: s9, 2 h, 2.5 µM; outline: as §1
[10] = Drug metabolism in human serum assessed as psilocin formation at 2.5 uM after 120 mins by LC-MS analysis; format: ADME, cell-free; conditions: 2 h; outline: as §2
[11] = Drug metabolism in C57BL/6 mouse assessed as psilocin formation at 10 mg/kg, po measured after 8 hrs by LC-MS analysis; format: ADME, organism-based; conditions: in vivo
[12] = Drug metabolism in po dosed C57BL/6 mouse assessed as psilocin formation measured upto 24 hrs by LC-MS analysis; format: ADME, organism-based; conditions: in vivo, dose 1-10 mg/kg
Mus musculus = experiment: Psychedelic activity in mouse assessed as head-twitch response at 1 mg/kg, po measured after 15 to 30 mins; format: functional, organism-based; conditions: time 15-30 min
Outline: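 C57BL/6 mice, singly housed for 2 days, with 30-min predose chamber acclimation. Single oral 1 mg/kg dose from 100 mM DMSO stock diluted in 0.9% saline; vehicle 1% DMSO in saline. Video-recorded after dosing; head twitches scored blind per 15-min interval (reference time course) or for the 15–30 min window. n = 2–4; one-way ANOVA.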

Structure (SMILES): CC(C)[Si](C(C)C)(C(C)C)n1cc(CCN(C)C)c2c(OC(=O)OCC3CC3)cccc21
- t1/2 [1]: 31 min
- t1/2 [2]: 24 min
- Drug metabolism [3]: 0.072 µM
- Drug metabolism [4]: 0.186 µM
- Drug metabolism [5]: 0.096 µM
- t1/2 [6]: 26 min
- Drug metabolism [7]: 0.018 µM
- t1/2 [8]: 24 min
- t1/2 [9]: 49 min
- Drug metabolism [10]: 0 µM

Structure (SMILES): CC(C)[Si](C(C)C)(C(C)C)n1cc(CCN(C)C)c2c(OCc3ccc(F)cc3)cccc21
- t1/2 [1]: 27 min
- t1/2 [2]: 50 min
- Drug metabolism [3]: 0 µM
- Drug metabolism [4]: 0 µM
- Drug metabolism [5]: 0 µM
- Drug metabolism [7]: 0 µM
- t1/2 [8]: 64 min
- t1/2 [9]: 60 min
- Drug metabolism [10]: 0 µM

Structure (SMILES): CC(C)[Si](C(C)C)(C(C)C)n1cc(CCN(C)C)c2c(OC(=O)c3ccc(Br)cc3)cccc21
- t1/2 [1]: 25 min
- t1/2 [2]: 11 min
- Drug metabolism [3]: 0.656 µM
- Drug metabolism [4]: 1.659 µM
- Drug metabolism [5]: 0.887 µM
- Drug metabolism [7]: 0.195 µM
- t1/2 [8]: 16 min
- t1/2 [9]: 15 min
- Drug metabolism [10]: 0 µM

Structure (SMILES): CN(C)CCc1c[nH]c2cccc(OC(=O)OCC(Cl)(Cl)Cl)c12
- t1/2 [1]: 277 min
- t1/2 [2]: 150 min
- Drug metabolism [3]: 0.133 µM
- Drug metabolism [4]: 0.057 µM
- Drug metabolism [5]: 0 µM
- t1/2 [6]: 182 min
- Drug metabolism [7]: 0 µM
- t1/2 [8]: 221 min
- Drug metabolism [10]: 0 µM

Structure (SMILES): CCC(=O)OCOc1cccc2c1c(CCN(C)C)cn2C(=O)CC
- t1/2 [1]: 13 min
- t1/2 [2]: 22 min
- Drug metabolism [3]: 0 µM
- Drug metabolism [4]: 0.001 µM
- Drug metabolism [5]: 0 µM
- t1/2 [6]: 0.8 min
- Drug metabolism [7]: 0 µM
- t1/2 [8]: 52 min
- t1/2 [9]: 16 min
- Drug metabolism [10]: 0 µM

Structure (SMILES): CC(C)[Si](Oc1cccc2[nH]cc(CCN(C)C)c12)(C(C)C)C(C)C
- t1/2 [1]: 104 min
- t1/2 [2]: 27 min
- Drug metabolism [3]: 0 µM
- Drug metabolism [4]: 0 µM
- Drug metabolism [5]: 0 µM
- Drug metabolism [11]: Metabolite_Notdetected
- Drug metabolism [7]: 0 µM
- t1/2 [8]: 57 min
- t1/2 [9]: 96 min
- Drug metabolism [10]: 0.142 µM
- Drug metabolism [12]: Dose-Dependent Effect

Structure (SMILES): CN(C)CCc1c[nH]c2cccc(O[Si](C)(C)C(C)(C)C)c12
- t1/2 [1]: 347 min
- Drug metabolism [3]: 0 µM
- Drug metabolism [4]: 0.012 µM
- Drug metabolism [5]: 0 µM
- Drug metabolism [11]: Metabolite_Notdetected
- Activity (Mus musculus): Active
- Drug metabolism [7]: 0 µM
- t1/2 [9]: 191 min
- Drug metabolism [10]: 0 µM
- Drug metabolism [12]: Dose-Dependent Effect

Structure (SMILES): CCC(=O)Oc1cccc2c1c(CCN(C)C)cn2[Si](C(C)C)(C(C)C)C(C)C
- t1/2 [1]: 2 min
- t1/2 [2]: 2 min
- Drug metabolism [3]: 0.204 µM
- Drug metabolism [4]: 0.244 µM
- Drug metabolism [5]: 0.053 µM
- t1/2 [6]: 49 min
- Drug metabolism [7]: 0 µM
- t1/2 [8]: 2 min
- t1/2 [9]: 3 min
- Drug metabolism [10]: 0 µM

Structure (SMILES): CN(C)CCc1c[nH]c2cccc(OP(=O)(Oc3ccccc3)Oc3ccccc3)c12
- t1/2 [1]: 43 min
- t1/2 [2]: 28 min
- Drug metabolism [3]: 0.073 µM
- Drug metabolism [4]: 0 µM
- Drug metabolism [5]: 0.076 µM
- Drug metabolism [11]: Metabolite_Notdetected
- Drug metabolism [7]: 0 µM
- t1/2 [8]: 52 min
- t1/2 [9]: 96 min
- Drug metabolism [10]: 0.069 µM
- Drug metabolism [12]: Dose-Dependent Effect

Structure (SMILES): CN(C)CCc1c[nH]c2cccc(OC(=O)c3cccc4c3OCCO4)c12
- t1/2 [1]: 390 min
- t1/2 [2]: 113 min
- Drug metabolism [3]: 0.145 µM
- Drug metabolism [4]: 0.329 µM
- Drug metabolism [5]: 0 µM
- Drug metabolism [11]: Metabolite_Notdetected
- Activity (Mus musculus): inactive
- Drug metabolism [7]: 0 µM
- t1/2 [9]: 529 min
- Drug metabolism [10]: 0 µM
- Drug metabolism [12]: Dose-Dependent Effect

Structure (SMILES): CC(C)[Si](C(C)C)(C(C)C)n1cc(CCN(C)C)c2c(OC(=O)Sc3ccccc3)cccc21
- t1/2 [1]: 9 min
- t1/2 [2]: 13 min
- Drug metabolism [3]: 0.133 µM
- Drug metabolism [4]: 0.206 µM
- Drug metabolism [5]: 0 µM
- t1/2 [6]: 32 min
- Drug metabolism [7]: 0 µM
- t1/2 [8]: 24 min
- t1/2 [9]: 7 min
- Drug metabolism [10]: 0 µM

Structure (SMILES): CCOC(=O)[C@@H](C)NP(=O)(Oc1ccccc1)Oc1cccc2c1c(CCN(C)C)cn2[Si](C(C)C)(C(C)C)C(C)C (stereo not given in full)
- t1/2 [1]: 22 min
- t1/2 [2]: 29 min
- Drug metabolism [3]: 0.153 µM
- Drug metabolism [4]: 0.324 µM
- Drug metabolism [5]: 0 µM
- t1/2 [6]: 145 min
- Drug metabolism [7]: 0.47 µM
- t1/2 [8]: 39 min
- t1/2 [9]: 26 min
- Drug metabolism [10]: 0 µM

Structure (SMILES): CC(C)OC(=O)OCOc1cccc2c1c(CCN(C)C)cn2COC(=O)OC(C)C
- t1/2 [1]: 104 min
- t1/2 [2]: 894 min
- Drug metabolism [3]: 0.186 µM
- Drug metabolism [4]: 0.056 µM
- Drug metabolism [5]: 0 µM
- t1/2 [6]: 3 min
- Drug metabolism [11]: Metabolite_Notdetected
- Drug metabolism [7]: 0 µM
- t1/2 [8]: 266 min
- t1/2 [9]: 293 min
- Drug metabolism [10]: 0 µM
- Drug metabolism [12]: Dose-Dependent Effect

Structure (SMILES): CN(C)CCc1c[nH]c2cccc(O[Si](c3ccccc3)(c3ccccc3)C(C)(C)C)c12
- t1/2 [1]: 229 min
- Drug metabolism [3]: 0 µM
- Drug metabolism [4]: 0 µM
- Drug metabolism [5]: 0 µM
- Drug metabolism [7]: 0 µM
- t1/2 [9]: 391 min
- Drug metabolism [10]: 0 µM

Structure (SMILES): CN(C)CCc1c[nH]c2cccc(OC(=O)c3cccc(C(=O)Oc4cccc5[nH]cc(CCN(C)C)c45)c3)c12
- t1/2 [1]: 241 min
- t1/2 [2]: 621 min
- Drug metabolism [3]: 0 µM
- Drug metabolism [4]: 0 µM
- Drug metabolism [5]: 0 µM
- t1/2 [6]: 101 min
- Drug metabolism [7]: 0 µM
- t1/2 [8]: 445 min
- Drug metabolism [10]: 0 µM

Structure (SMILES): COCCOCCOCC(=O)Oc1cccc2[nH]cc(CCN(C)C)c12
- t1/2 [1]: 5 min
- t1/2 [2]: 60 min
- Drug metabolism [3]: 0 µM
- Drug metabolism [4]: 0.494 µM
- Drug metabolism [5]: 0 µM
- t1/2 [6]: 0.8 min
- Drug metabolism [7]: 0 µM
- t1/2 [8]: 72 min
- t1/2 [9]: 16 min
- Drug metabolism [10]: 0 µM

Structure (SMILES): COC(=O)c1cccc(C(=O)Oc2cccc3[nH]cc(CCN(C)C)c23)c1
- t1/2 [1]: 22 min
- Drug metabolism [3]: 0.451 µM
- Drug metabolism [4]: 0.919 µM
- Drug metabolism [5]: 0.241 µM
- t1/2 [6]: 33 min
- Drug metabolism [7]: 0.166 µM
- t1/2 [9]: 33 min
- Drug metabolism [10]: 3.148 µM

Structure (SMILES): CN(C)CCc1c[nH]c2cccc(OP3(=O)OCC(C)(C)CO3)c12
- Drug metabolism [3]: 0.011 µM
- Drug metabolism [4]: 0 µM
- Drug metabolism [5]: 0 µM
- Drug metabolism [7]: 0 µM
- Drug metabolism [10]: 0 µM

Structure (SMILES): CN(C)CCc1cn(C(=O)OCc2ccccc2)c2cccc(OC(=O)OCc3ccccc3)c12
- t1/2 [1]: 52 min
- t1/2 [2]: 13 min
- Drug metabolism [3]: 0 µM
- Drug metabolism [4]: 0 µM
- Drug metabolism [5]: 0 µM
- t1/2 [6]: 0.8 min
- Drug metabolism [11]: Metabolite_Notdetected
- Drug metabolism [7]: 0 µM
- t1/2 [8]: 16 min
- t1/2 [9]: 22 min
- Drug metabolism [10]: 0 µM
- Drug metabolism [12]: Dose-Dependent Effect

Structure (SMILES): CN(C)CCc1c[nH]c2cccc(OC(=O)c3ccc(Br)cc3)c12
- t1/2 [1]: 87 min
- t1/2 [2]: 71 min
- Drug metabolism [3]: 0.689 µM
- Drug metabolism [4]: 1.31 µM
- Drug metabolism [5]: 0.018 µM
- t1/2 [6]: 19 min
- Drug metabolism [11]: Metabolite_Notdetected
- Drug metabolism [7]: 0 µM
- t1/2 [8]: 69 min
- t1/2 [9]: 39 min
- Drug metabolism [10]: 2.01 µM
- Drug metabolism [12]: Dose-Dependent Effect
